Measured values as given in ChEMBL document CHEMBL4330070, “Design and synthesis of novel pyrimidine derivatives as potent antitubercular agents” (Eur J Med Chem, 2019).
Calls of active or inactive are those of the source. No cut-off for these calls is given here.

Tests used:
[1] = tested on: Mycobacterium tuberculosis; test: Antimicrobial activity against autoluminescent Mycobacterium tuberculosis H37Ra assessed as test compound concentration causing ratio of drug treated RLU/untreated RLU less than 10% measured every day up to 6 days by luminometric method; assay type: functional; conditions: 144 h
How it was run: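 Autoluminescent marker-free H37Ra (UAIRa) grown in 7H9 with OADC and 0.05% Tween 80 until RLU exceeded 5 million/mL, then diluted to 10,000-50,000 RLU/mL in 7H9 without Tween 80. Compounds tested as 2-fold dilutions from 100 to 0.625 µg/mL, with DMSO 2% and rifampicin 1 µg/mL controls. RLU read daily to day 6. MIC is the lowest concentration giving RLU drug/DMSO below 10%.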

[2] = tested on: Mycobacterium tuberculosis; test: Antimicrobial activity against autoluminescent Mycobacterium tuberculosis H37Ra infected in BALB/c mouse assessed as reduction in bacterial burden in spleen at 200 mg/kg administered daily via gavage for 5 days and measured on day 6 by luminometric method; assay type: functional, organism-based
How it was run: (§1)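 Mice grouped by similar RLU, four per group. Dosed by gavage daily from day 0 to day 5 in 0.5% CMC-Na, with vehicle, RIF 10 mg/kg and PZA 150 mg/kg controls. Lung or spleen burden read as log10 RLU, mean ± SD.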

[3] = tested on: Mycobacterium tuberculosis; test: Synergistic antimicrobial activity against autoluminescent Mycobacterium tuberculosis H37Ra assessed as test compound concentration causing ratio of drug treated RLU/untreated RLU less than 10% by measuring FICI at 0.0625 to 2 times MIC after 7 days in presence of sulfamethoxazole by luminometric method; assay type: functional
How it was run: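 Exponential-phase UAIRa in 7H9 without Tween 80 at 10,000-50,000 RLU/mL. Compound at 2-fold dilutions from 2×MIC to MIC/16, each combined with sulfamethoxazole at 16, 8, 4 or 2 µg/mL, with a 2% DMSO control. RLU read after 7 days at 37 °C. MIC taken as RLU drug/DMSO below 10%. FICI is the sum of MIC in combination over MIC alone for each drug.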

[4] = tested on: Mycobacterium tuberculosis; test: Antimicrobial activity against autoluminescent Mycobacterium tuberculosis H37Ra infected in BALB/c mouse assessed as reduction in bacterial burden in lung at 200 mg/kg administered daily via gavage for 5 days and measured on day 6 by luminometric method; assay type: functional, organism-based; how it was run: as §1
[5] = Toxicity in Balb/c mouse infected with Mycobacterium tuberculosis H37Ra assessed as mouse death at 200 mg/kg administered daily via gavage for 5 days; assay type: organism-based; conditions: in vivo, po, 120 h
How it was run: (§2)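 Female BALB/c mice aged 4-5 weeks infected by tail vein with autoluminescent H37Ra, four per group. Gavage daily from day 0 to day 5 in 0.5% CMC-Na vehicle. Deaths recorded over the 6-day treatment period and reported as percent survival.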

[6] = Toxicity in Balb/c mouse infected with Mycobacterium tuberculosis H37Ra assessed as mouse death at 300 mg/kg administered daily via gavage for 5 days; assay type: organism-based; conditions: in vivo, po, 120 h; how it was run: as §2
[7] = tested on: Mycobacterium tuberculosis; test: Antimicrobial activity against autoluminescent Mycobacterium tuberculosis H37Ra infected in BALB/c mouse assessed as reduction in bacterial burden in spleen at 300 mg/kg administered daily via gavage for 5 days and measured on day 6 by luminometric method; assay type: functional, organism-based; how it was run: as §1
[8] = tested on: Mycobacterium tuberculosis; test: Antimicrobial activity against autoluminescent Mycobacterium tuberculosis H37Ra infected in BALB/c mouse assessed as reduction in bacterial burden in lung at 300 mg/kg administered daily via gavage for 5 days and measured on day 6 by luminometric method; assay type: functional; how it was run: as §1
[9] = tested on: Mycobacterium tuberculosis; test: Antimicrobial activity against autoluminescent Mycobacterium tuberculosis H37Ra infected in BALB/c mouse assessed as reduction in bacterial burden in lung at 100 to 300 mg/kg administered daily via gavage for 5 days and measured on day 6 by luminometric method; assay type: functional; how it was run: as §1
[10] = tested on: Mycobacterium tuberculosis; test: Antimicrobial activity against autoluminescent Mycobacterium tuberculosis H37Ra infected in BALB/c mouse assessed as reduction in bacterial burden in spleen at 100 to 300 mg/kg administered daily via gavage for 5 days and measured on day 6 by luminometric method; assay type: functional; how it was run: as §1
[11] = Toxicity in Balb/c mouse infected with Mycobacterium tuberculosis H37Ra assessed as mouse death at 100 mg/kg administered daily via gavage for 5 days; assay type: organism-based; conditions: in vivo, po, 120 h; how it was run: as §2

Row | SMILES | MIC [1] [µM] | also measured
1 | CC(C)S(=O)(=O)c1ccccc1Nc1nc(NCCc2ccc(Br)cc2)ncc1Cl | > 150 | 
2 | CC(C)S(=O)(=O)c1ccccc1Nc1nc(Nc2ccccc2OCCCN2CCOCC2)ncc1Cl | > 150 | 
3 | COc1ccc(CCNc2nc(Nc3cc(C)c(C4CCNCC4)cc3OC(C)C)ncc2Cl)cc1 | 5 | Activity [2]: inactive; fractional inhibitory concentration index (FICI) [3]: 1.24; Activity [4]: inactive; Activity [5]: Toxic
4 | Cc1cc(Nc2ncc(Cl)c(NCCc3ccccc3)n2)c(OC(C)C)cc1C1CCNCC1 | 5 | Activity [2]: Active; Activity [6]: Non-Toxic; fractional inhibitory concentration index (FICI) [3]: 0.74; Activity [4]: Active; Activity [5]: Non-Toxic
5 | Cc1cc(Nc2ncc(Cl)c(Nc3ccccc3S(=O)(=O)C(C)C)n2)c(OC(C)C)cc1C1CCNCC1 [CERITINIB] | 9 | Activity [6]: Toxic; fractional inhibitory concentration index (FICI) [3]: 0.74; Activity [7]: inactive; Activity [8]: 1 log10RLU
6 | Cc1cc(Nc2ncc(Cl)c(N[C@H](C)c3ccccc3)n2)c(OC(C)C)cc1C1CCNCC1 | 10 | 
7 | COc1ccc(Nc2nc(Nc3cc(C)c(C4CCNCC4)cc3OC(C)C)ncc2Cl)cc1Br | 9 | 
8 | CC(C)S(=O)(=O)c1ccccc1Nc1nc(Nc2ccccc2C#N)ncc1Cl | > 200 | 
9 | CC(C)S(=O)(=O)c1ccccc1Nc1nc(Nc2ccc(Cl)cc2)ncc1Cl | > 200 | 
10 | Cc1cc(Nc2ncc(Cl)c(NC(C)(C)Cc3ccc4ccccc4c3)n2)c(OC(C)C)cc1C1CCNCC1 | 18 | 
11 | Cc1cc(Nc2ncc(Cl)c(NCCc3cccs3)n2)c(OC(C)C)cc1C1CCNCC1 | 10 | 
12 | COc1ccc(Nc2ncc(Cl)c(Nc3ccccc3S(=O)(=O)C(C)C)n2)cc1 | > 200 | 
13 | Cc1cc(Nc2ncc(Cl)c(N3CCCc4ccccc43)n2)c(OC(C)C)cc1C1CCNCC1 | 20 | 
14 | Cc1cc(Nc2ncc(Cl)c(Nc3cccc4ccccc34)n2)c(OC(C)C)cc1C1CCNCC1 | 5 | Activity [6]: Non-Toxic; fractional inhibitory concentration index (FICI) [3]: 0.74; Activity [9]: 2 log10RLU; Activity [10]: 0.5 log10RLU; Activity [11]: Non-Toxic
15 | Cc1cc(Nc2ncc(Cl)c(Nc3cc(C(F)(F)F)cc(C(F)(F)F)c3)n2)c(OC(C)C)cc1C1CCNCC1 | 17 | 
16 | Cc1cc(Nc2ncc(Cl)c(Nc3cccc(-c4ccccc4)c3)n2)c(OC(C)C)cc1C1CCNCC1 | 19 | 
17 | Cc1cc(Nc2ncc(Cl)c(Nc3ccc(O)cc3)n2)c(OC(C)C)cc1C1CCNCC1 | 10 | 

Row | SMILES | MIC [1] [µM] | also measured
18 | Cc1cc(Nc2ncc(Cl)c(Nc3ccccc3S(=O)(=O)C(C)C)n2)c(OC(C)C)cc1N1CCNCC1 | 9 | 
19 | Cc1cc(NS(=O)(=O)c2ccc(N)cc2)no1 [SULFAMETHOXAZOLE] | 67 | 
20 | Cc1cc(Nc2ncc(Cl)c(Nc3ccc(C(N)=O)cc3)n2)c(OC(C)C)cc1C1CCNCC1 | 20 | 
21 | CC(C)S(=O)(=O)c1ccccc1Nc1nc(Nc2ccc(C#N)c(F)c2)ncc1Cl | > 200 | 
22 | Cc1cc(Cc2ncc(Cl)c(NCCc3ccc(O)cc3)n2)c(OC(C)C)cc1C1CCNCC1 | 10 | 
23 | CC(C)S(=O)(=O)c1ccccc1Nc1nc(Nc2ccc(C(N)=O)cc2)ncc1Cl | > 200 | 
24 | Cc1cc(Nc2ncc(Cl)c(NC34CC5CC(CC(C5)C3)C4)n2)c(OC(C)C)cc1C1CCNCC1 | 20 | 
25 | Cc1cc(Nc2ncc(Cl)c(Nc3ccccc3O)n2)c(OC(C)C)cc1C1CCNCC1 | ≤ 10 | 
26 | Cc1cc(Nc2ncc(Cl)c(Nc3ccccc3S(=O)(=O)C(C)C)n2)c(OC(C)C)cc1N1CCOCC1 | > 150 | 
27 | CC(C)S(=O)(=O)c1ccccc1Nc1nc(Nc2ccccc2O)ncc1Cl | > 200 | 
28 | Cc1cc(Nc2ncc(Cl)c(NCc3ccccc3)n2)c(OC(C)C)cc1C1CCNCC1 | 10 | 
29 | COc1ccc(-c2cc(Nc3nc(Nc4cc(C)c(C5CCNCC5)cc4OC(C)C)ncc3Cl)ccc2OC)cc1 | 17 | 
30 | Cc1cc(Nc2ncc(Cl)c(Nc3ccc4ccccc4c3)n2)c(OC(C)C)cc1C1CCNCC1 | 10 | 
31 | Cc1cc(Nc2ncc(Cl)c(NC3CCCCC3)n2)c(OC(C)C)cc1C1CCNCC1 | 11 | 
32 | Cc1cc(Nc2ncc(Cl)c(NCCc3ccc(F)cc3)n2)c(OC(C)C)cc1C1CCNCC1 | 10 | 
33 | Cc1cc(Nc2ncc(Cl)c(Nc3ccccc3S(=O)(=O)C(C)C)n2)c(OC(C)C)cc1N1CCN(C)CC1 | 18 | 
